Measurements: ChEMBL document CHEMBL1123981, “Arylpiperazine derivatives as high-affinity 5-HT1A serotonin ligands” (J Med Chem, 1988)

Columns and labels:
Assay type in all cases: tissue-based
[1] = target: T1, 5-hydroxytryptamine receptor 1A (Rattus norvegicus) (UniProt P19327); experiment: Hill coefficient in rat brain 5-hydroxytryptamine 1A assay
T1 sequence (whole entry): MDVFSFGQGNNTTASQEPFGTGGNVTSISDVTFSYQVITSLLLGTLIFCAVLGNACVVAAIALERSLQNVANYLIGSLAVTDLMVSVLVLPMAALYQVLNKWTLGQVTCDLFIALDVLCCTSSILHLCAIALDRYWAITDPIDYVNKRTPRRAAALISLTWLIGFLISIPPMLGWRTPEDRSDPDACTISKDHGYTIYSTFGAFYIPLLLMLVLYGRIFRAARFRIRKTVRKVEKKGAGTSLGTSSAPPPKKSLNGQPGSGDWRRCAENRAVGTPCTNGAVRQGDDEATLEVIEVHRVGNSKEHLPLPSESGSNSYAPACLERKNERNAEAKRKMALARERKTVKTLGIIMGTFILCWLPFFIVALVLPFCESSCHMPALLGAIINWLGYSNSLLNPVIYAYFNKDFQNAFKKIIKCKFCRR

[2] = target: T2, 5-hydroxytryptamine receptor 1A (Rattus norvegicus, UniProt P19327); experiment: Evaluated for binding affinity towards 5-hydroxytryptamine 1A receptor in rat brain
T2 sequence (P19327 whole entry): T1 sequence (whole entry)

[3] = target: T2, 5-hydroxytryptamine receptor 1A; experiment: Binding affinity towards 5-hydroxytryptamine 1A receptor in rat brain
How it was run: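 Rat hippocampal membranes (male Sprague-Dawley, ca. 220 g), homogenized in 50 mM Tris-HCl/0.5 mM EDTA/10 mM MgSO4, washed, preincubated 15 min at 37 °C; 0.1 nM [3H]8-OH-DPAT with 4 mg wet tissue in Tris pH 7.7 with pargyline, ascorbate; eleven competitor concentrations; 37 °C 20 min; nonspecific with 1 μM 8-OH-DPAT; filtration, scintillation counting; Ki by Cheng–Prusoff.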

Structure (SMILES) | Hill coefficient [1] | Ki [2] [nM] | Ki [3] [nM]
O=C1c2ccccc2C(=O)N1CCCN1CCN(c2ccccc2)CC1 | 0.99 | 200 | –
COc1ccccc1N1CCN(CCCCNC(=O)c2ccccc2)CC1 | 0.88 | 2 | –
O=C1c2ccccc2C(=O)N1CCCCCN1CCN(c2ccccc2)CC1 | 0.91 | 8.5 | –
c1ccc2c(N3CCNCC3)cccc2c1 | 0.85 | 11 | –
c1cnc(N2CCNCC2)nc1 [2-PIPERAZIN-1-YL-PYRIMIDINE] | 0.95 | 1410 | –
O=C1c2ccccc2C(=O)N1CCCCN1CCN(c2ncccn2)CC1 | 1.03 | 36 | –
FC(F)(F)c1cccc(N2CCNCC2)c1 | 0.97 | 175 | –
COc1ccc(Cl)cc1N1CCNCC1 | 0.97 | 870 | –
O=C1c2ccccc2C(=O)N1CCN1CCN(c2ccccc2)CC1 | – | > 10000 | –
NCCCCN1CCN(c2ccccc2)CC1 | – | > 6000 | –
c1ccc(C2CCNCC2)cc1 | 0.97 | 1520 | –
c1ccc(N2CCNCC2)cc1 [PHENYLPIPERAZINE] | 0.95 | 380 | –
CC1(C)CC(=O)N(CCCCN2CCN(c3ncccn3)CC2)C(=O)C1 | 1 | – | –
Clc1cccc(N2CCNCC2)c1 [CHLOROPHENYLPIPERAZINE] | 0.91 | 130 | –
O=C1c2ccccc2C(=O)N1CCCCN1CCN(c2ccccc2)CC1 | 0.99 | 10 | –
O=C1c2ccccc2C(=O)N1CCCCN1CCN(c2cccc3ccccc23)CC1 | 1.16 | 1 | –
c1ccc2cc(N3CCNCC3)ccc2c1 | 1.02 | 2900 | –
COc1ccccc1N1CCNCC1 | 0.88 | 68 | –
CC(=O)NCCCCN1CCN(c2ccccc2)CC1 | 0.99 | 250 | –
O=C(NCCCCN1CCN(c2ccccc2)CC1)c1ccccc1 | 0.82 | – | 11
O=C(NCCCCN1CCN(c2ncccn2)CC1)c1ccccc1 | 0.79 | 60 | –
